# Measured values of several laboratories.
# Target: G protein-coupled receptor kinase 3 (GRK3, Homo sapiens, UniProt P35626)
# Residues used in one study (P35626 1-688): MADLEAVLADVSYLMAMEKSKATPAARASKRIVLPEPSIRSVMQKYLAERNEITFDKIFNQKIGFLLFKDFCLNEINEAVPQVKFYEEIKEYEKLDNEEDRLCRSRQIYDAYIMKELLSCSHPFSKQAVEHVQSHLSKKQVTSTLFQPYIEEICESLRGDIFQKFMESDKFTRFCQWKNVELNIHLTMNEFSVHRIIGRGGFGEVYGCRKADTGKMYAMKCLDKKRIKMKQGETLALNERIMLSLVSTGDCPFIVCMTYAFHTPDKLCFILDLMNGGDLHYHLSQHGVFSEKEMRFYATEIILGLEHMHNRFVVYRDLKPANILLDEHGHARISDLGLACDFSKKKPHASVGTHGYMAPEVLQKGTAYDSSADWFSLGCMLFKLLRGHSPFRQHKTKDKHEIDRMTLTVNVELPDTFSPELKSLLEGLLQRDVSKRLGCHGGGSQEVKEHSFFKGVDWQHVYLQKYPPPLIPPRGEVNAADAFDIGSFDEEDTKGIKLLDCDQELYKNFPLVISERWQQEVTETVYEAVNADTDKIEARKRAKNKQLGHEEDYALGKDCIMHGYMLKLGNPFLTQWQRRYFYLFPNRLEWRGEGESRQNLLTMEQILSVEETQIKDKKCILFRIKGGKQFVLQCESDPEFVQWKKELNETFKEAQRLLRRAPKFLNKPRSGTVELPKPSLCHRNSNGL
SMILES,observed,action,technique,tested at,measurement,value
COCCOc1nc(-c2ccc(Cl)nc2)nc2c1CN(C(=O)c1ncn3ccccc13)CC2,cell-free assay,,competition with immobilised ligand,0.1 µM,remaining binding,100%
CN1CC(Oc2cnc(C#N)cc2-c2ccn3nc(NC(=O)C4CC4)cc3c2)C1,enzyme activity,inhibitor,,1 µM,inhibition,0%
COc1cc2ncnc(Nc3ccc(Oc4ccccc4)cc3C)c2cc1OC,enzyme activity,inhibitor,,1 µM,inhibition,1%
O=C(O)[C@H]1[C@H](Cn2nnc3ccccc3c2=O)CC[C@@H]1C(=O)c1ccc(OCCC2CCOCC2)cc1,cell-free assay,,competition with immobilised ligand,1 µM,remaining binding,100%
CC(C)(C)c1nc2c(s1)c1nc(N)ncc1c1ccc(NS(=O)(=O)c3c(F)cccc3F)c(F)c12,enzyme activity,inhibitor,radiometric,1 µM,remaining activity,96%
CCC1(CC)NC(=O)c2c(c3ccc(Cl)c(Cl)c3n2C)C1C#N (centres unmarked),thermal stability,,DSF,10 µM,ΔTm,0.1 °C
Cc1ccc(C(=O)NCc2ccsc2)cc1C#Cc1cn(C(C)C)c2ncnc(N)c12,enzyme activity,inhibitor,,1 µM,activity vs control,105%
CCOc1cc(-c2nncn2C)ccc1Nc1ncc2cc(C)nc(NCC(C)(C)C)c2n1,enzyme activity,inhibitor,FRET,1 µM,inhibition,< 15%
CCCS(=O)(=O)Nc1ccc(F)c(C(=O)c2c[nH]c3ncc(-c4ccc(Cl)cc4)cc23)c1F,enzyme activity,inhibitor,,1 µM,inhibition,< 10%
Cn1c2c(c3ccc(Cl)c(Cl)c31)C(C#N)C1(CCNCC1)NC2=O (racemic),thermal stability,,DSF,10 µM,ΔTm,1.1 °C
O=C(Nc1cnn(-c2csc(C(=O)NC3COC3)c2)c1)Nc1ccccc1Cl,enzyme activity,inhibitor,,5 µM,remaining activity,102%
CNC(=O)c1ccc(Nc2ncc(C(F)(F)F)c(NCc3nccnc3N(C)S(C)(=O)=O)n2)cc1,cell-free assay,,competition with immobilised ligand,0.1 µM,remaining binding,80%
Cn1c2c(Cl)c(Cl)ccc2c2cc(N)[nH]c(=O)c21,thermal stability,,DSF,10 µM,ΔTm,0 °C
O=C1NC(=O)c2cc(Nc3ccc(F)cc3)c(Nc3ccc(F)cc3)cc21,cell-free assay,,,0.5 µM,remaining signal,104%
Cn1c2c(Cl)c(Cl)ccc2c2cn[nH]c(=O)c21,thermal stability,,DSF,10 µM,ΔTm,0 °C
Cc1c(NC(=O)c2cc(C(N)=O)nc3cc(F)ccc23)c(C(F)(F)F)nn1Cc1ccc(C#N)cc1,cell-free assay,,competition with immobilised ligand,1 µM,remaining binding,89%
Cn1c2c(Cl)c(Cl)ccc2c2cc[nH]c(=O)c21,thermal stability,,DSF,10 µM,ΔTm,-0.3 °C
CS(=O)(=O)N1CCCC(NC(=O)[C@H](CCC2CCCCC2)NC(=O)c2ccc(CNc3ncnc4c3nnn4-c3ccccc3)cc2)C1 (some centres unmarked),cell-free assay,,competition with immobilised ligand,0.1 µM,remaining binding,100%
Cn1c2c(c3ccc(Cl)c(Cl)c31)C(C#N)C1(CCOCC1)NC2=O (centres unmarked),thermal stability,,DSF,10 µM,ΔTm,0 °C
COc1ccc2c(c1)O[C@@H](c1ccc(OC)c(OC)c1)C[C@H]2NC(=O)C1(c2ccc3c(c2)OC(F)(F)O3)CC1,cell-free assay,,competition with immobilised ligand,1 µM,remaining binding,75%
